# The source made the active and inactive calls. The calls are words filed in the database; no cut-off is given here.
# Experiments:
# Escherichia coli [1] = assay: microbe, parasite or virus in culture; assay type: functional; details: TOP10
# [2] = system: Achromobacter xylosoxidans; assay: Antibacterial activity against Achromobacter xylosoxidans TB1 by agar dilution method; assay type: functional
# Method in brief: (§1)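 MICs of β-lactams measured by agar dilution, with interpretation per CLSI guidelines. Combination tests used clavulanic acid or tazobactam at a fixed 4 μg/ml. Reference strain CIP69598 and clinical isolates MER, TB1, LOL and DUC, identified by API 32-GN. Cultures routinely grown in TS broth at 37°C.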
# Escherichia coli [3] = assay: Antibacterial activity against Escherichia coli TOP10 by agar dilution method; assay type: functional
# Method in brief: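 MIC determined by agar dilution; results interpreted per CLSI guidelines. E. coli TOP10 serves as the cloning host. Bacteria were routinely grown in Trypticase soy broth at 37°C.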
# [4] = system: Achromobacter xylosoxidans; assay: Antibacterial activity against Achromobacter xylosoxidans CIP69598 by agar dilution method; assay type: functional
# Method in brief: as §1
# [5] = system: Achromobacter xylosoxidans; assay: Antibacterial activity against Achromobacter xylosoxidans DUC by agar dilution method; assay type: functional
# Method in brief: as §1
# [6] = system: Achromobacter xylosoxidans; assay: Antibacterial activity against Achromobacter xylosoxidans MER by agar dilution method; assay type: functional
# Method in brief: as §1
# [7] = system: Achromobacter xylosoxidans; assay: Antibacterial activity against Achromobacter xylosoxidans LOL by agar dilution method; assay type: functional
# Method in brief: as §1
# [8] = system: Achromobacter xylosoxidans; assay: Activity of Achromobacter xylosoxidans CIP69598 beta-lactamase OXA-114a expressed in Escherichia coli TOP10 assessed as compound hydrolysis
# Method in brief: (§2)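 OXA-114a purified from E. coli TOP10(p6S3) grown overnight in TS broth with kanamycin 30 μg/ml and ampicillin 50 μg/ml, by sonication, spermine, Q-Sepharose (pH 8.8) and S-Sepharose (pH 6.5) steps. Initial hydrolysis rates read by UV spectrophotometry at 30°C in 100 mM Tris-H2SO4-300 mM K2SO4 pH 7.0 with 10 mM NaHCO3. kcat and Km are means of three independent experiments.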
# [9] = system: Achromobacter xylosoxidans; assay: Ratio of Kcat to Km for Achromobacter xylosoxidans CIP69598 beta-lactamase OXA-114a expressed in Escherichia coli TOP10; set-up: unit not given here
# Method in brief: as §2
# [10] = system: Achromobacter xylosoxidans; assay: Antibacterial activity against Achromobacter xylosoxidans MER in presence of 4 ug/ml clavulanic acid by agar dilution method; assay type: functional
# Method in brief: as §1
# [11] = system: Achromobacter xylosoxidans; assay: Antibacterial activity against Achromobacter xylosoxidans DUC in presence of 4 ug/ml clavulanic acid by agar dilution method; assay type: functional
# Method in brief: as §1
# [12] = system: Achromobacter xylosoxidans; assay: Antibacterial activity against Achromobacter xylosoxidans LOL in presence of 4 ug/ml clavulanic acid by agar dilution method; assay type: functional
# Method in brief: as §1
# [13] = system: Achromobacter xylosoxidans; assay: Antibacterial activity against Achromobacter xylosoxidans CIP69598 in presence of 4 ug/ml clavulanic acid by agar dilution method; assay type: functional
# Method in brief: as §1
# Escherichia coli [14] = assay: Antibacterial activity against Escherichia coli TOP10 harboring recombinant p6S3 expressing beta lactamase OXA-114a in presence of 4 ug/ml clavulanic acid by agar dilution method; assay type: functional
# Method in brief: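 Agar dilution MIC with clavulanic acid held at a fixed 4 μg/ml; interpreted per CLSI guidelines. Host E. coli TOP10 was electroporated with p6S3, a kanamycin-resistant pBK-CMV vector carrying a Sau3AI partial-digest fragment of A. xylosoxidans CIP69598 genomic DNA. Routine growth was in Trypticase soy broth at 37°C.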
# [15] = system: Achromobacter xylosoxidans; assay: Antibacterial activity against Achromobacter xylosoxidans TB1 in presence of 4 ug/ml clavulanic acid by agar dilution method; assay type: functional
# Method in brief: as §1
# Escherichia coli [16] = assay: Antibacterial activity against Escherichia coli TOP10 in presence of 4 ug/ml clavulanic acid by agar dilution method; assay type: functional
# Method in brief: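 Agar dilution MICs of β-lactams, with clavulanic acid held at a fixed 4 μg/ml alongside each β-lactam. Results were interpreted against CLSI guidelines. Strains were routinely grown in Trypticase soy broth at 37°C. The E. coli TOP10 host was tested, including TOP10 carrying a pBK-CMV clone of the chromosomal A. xylosoxidans CIP69598 class D β-lactamase gene.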
# [17] = system: Achromobacter xylosoxidans; assay: Induction of Achromobacter xylosoxidans CIP69598 beta-lactamase OXA-114a expressed in Escherichia coli TOP10 assessed as imipenem hydrolysis
# Method in brief: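 Hydrolysis measured with 100 μM benzylpenicillin or imipenem as substrate. One unit hydrolyzes 1 μmol substrate/min. Protein measured against a bovine albumin standard.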
# [18] = system: Achromobacter xylosoxidans; assay: Antibacterial activity against Achromobacter xylosoxidans CIP69598 in presence of 4 ug/ml Tazobactam by agar dilution method; assay type: functional
# Method in brief: as §1
# [19] = Inhibition of Achromobacter xylosoxidans CIP69598 beta-lactamase OXA-114a expressed in Escherichia coli TOP10 assessed as reduction of benzyl-penicillin hydrolysis
# Method in brief: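 Ki obtained by competition with benzylpenicillin as reporter substrate. Purified enzyme, 30°C, 100 mM Tris-H2SO4-300 mM K2SO4 pH 7.0 with 10 mM NaHCO3. Initial rates read by UV spectrophotometry. Means of three independent experiments.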
# [20] = system: Achromobacter xylosoxidans; assay: Antibacterial activity against Achromobacter xylosoxidans MER in presence of 4 ug/ml Tazobactam by agar dilution method; assay type: functional
# Method in brief: as §1
# Escherichia coli [21] = assay: Antibacterial activity against Escherichia coli TOP10 harboring recombinant p6S3 expressing beta lactamase OXA-114a in presence of 4 ug/ml Tazobactam by agar dilution method; assay type: functional
# Method in brief: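 MICs by agar dilution, with tazobactam held at a fixed 4 μg/ml and results read against CLSI guidelines. Strain is E. coli TOP10 carrying p6S3, a kanamycin-resistant pBK-CMV vector holding a partial Sau3AI fragment of A. xylosoxidans CIP69598 genomic DNA. It was selected on ticarcillin 50 mg/liter plus kanamycin 30 mg/liter. Cultures were routinely grown in TS broth at 37°C.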
# Escherichia coli [22] = assay: Antibacterial activity against Escherichia coli TOP10 in presence of 4 ug/ml Tazobactam by agar dilution method; assay type: functional
# Method in brief: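 Plasmid-free E. coli TOP10 cloning host, tested by agar dilution MIC with tazobactam at a fixed 4 μg/ml and interpreted per CLSI guidelines. Cultures were routinely grown in Trypticase soy broth at 37°C.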
# [23] = system: Achromobacter xylosoxidans; assay: Antibacterial activity against Achromobacter xylosoxidans DUC in presence of 4 ug/ml Tazobactam by agar dilution method; assay type: functional
# Method in brief: as §1
# [24] = system: Achromobacter xylosoxidans; assay: Antibacterial activity against Achromobacter xylosoxidans LOL in presence of 4 ug/ml Tazobactam by agar dilution method; assay type: functional
# Method in brief: as §1
# [25] = system: Achromobacter xylosoxidans; assay: Antibacterial activity against Achromobacter xylosoxidans TB1 in presence of 4 ug/ml Tazobactam by agar dilution method; assay type: functional
# Method in brief: as §1
smiles,measurement,setting,value
CO[C@@]1(NC(=O)C(C(=O)O)c2ccc(O)cc2)C(=O)N2C(C(=O)O)=C(CSc3nnnn3C)CO[C@@H]21 (stereo not given in full) [MOXALACTAM],MIC,Escherichia coli [1],1 µg/mL
same,MIC,[2],2 µg/mL
same,MIC,Escherichia coli [3],1 µg/mL
same,MIC,[4],2 µg/mL
same,MIC,[5],2 µg/mL
same,MIC,[6],2 µg/mL
same,MIC,[7],1 µg/mL
CC1(C)S[C@@H]2[C@H](NC(=O)Cc3ccccc3)C(=O)N2[C@H]1C(=O)O,Km,[8],10 µM
same,kcat,[8],0.1 s⁻¹
same,Ratio,[9],10
CO/N=C(\C(=O)N[C@@H]1C(=O)N2C(C(=O)O)=C(COC(N)=O)CS[C@H]12)c1ccco1 [CEFUROXIME],MIC,Escherichia coli [1],4 µg/mL
same,MIC,[2],> 64 µg/mL
same,MIC,Escherichia coli [3],2 µg/mL
same,MIC,[4],> 64 µg/mL
same,MIC,[5],> 64 µg/mL
same,MIC,[6],> 64 µg/mL
same,MIC,[7],> 64 µg/mL
CC(C)(O/N=C(\C(=O)N[C@@H]1C(=O)N2C(C(=O)[O-])=C(C[n+]3ccccc3)CS[C@H]12)c1csc(N)n1)C(=O)O [CEFTAZIDIME],MIC,Escherichia coli [1],0.06 µg/mL
same,MIC,[2],4 µg/mL
same,MIC,Escherichia coli [3],0.06 µg/mL
same,kcat,[8],< 0.01 s⁻¹
same,MIC,[4],4 µg/mL
same,MIC,[5],8 µg/mL
same,MIC,[6],16 µg/mL
same,MIC,[7],4 µg/mL
CC(=O)OCC1=C(C(=O)O)N2C(=O)[C@@H](NC(=O)Cc3cccs3)[C@H]2SC1 [CEPHALOTHIN],MIC,Escherichia coli [1],8 µg/mL
same,MIC,[2],32 µg/mL
same,MIC,Escherichia coli [3],2 µg/mL
same,Km,[8],15 µM
same,kcat,[8],0.5 s⁻¹
same,Ratio,[9],30
same,MIC,[4],> 64 µg/mL
same,MIC,[5],32 µg/mL
same,MIC,[6],32 µg/mL
same,MIC,[7],> 64 µg/mL
CC1(C)S[C@@H]2[C@H](NC(=O)[C@H](N)c3ccc(O)cc3)C(=O)N2[C@H]1C(=O)O [AMOXICILLIN],MIC,Escherichia coli [1],16 µg/mL
same,MIC,[2],8 µg/mL
same,MIC,Escherichia coli [3],2 µg/mL
same,MIC,[10],1 µg/mL
same,MIC,[11],1 µg/mL
same,MIC,[12],8 µg/mL
same,MIC,[13],4 µg/mL
same,MIC,Escherichia coli [14],16 µg/mL
same,MIC,[4],16 µg/mL
same,MIC,[5],1 µg/mL
same,MIC,[15],8 µg/mL
same,MIC,[6],2 µg/mL
same,MIC,Escherichia coli [16],2 µg/mL
same,MIC,[7],> 64 µg/mL
CC1(C)S[C@@H]2[C@H](NC(=O)[C@H](C(=O)O)c3ccsc3)C(=O)N2[C@H]1C(=O)O [TICARCILLIN],MIC,Escherichia coli [1],4 µg/mL
same,MIC,[2],1 µg/mL
same,MIC,Escherichia coli [3],2 µg/mL
same,Km,[8],40 µM
same,kcat,[8],0.1 s⁻¹
same,MIC,[10],1 µg/mL
same,MIC,[11],1 µg/mL
same,MIC,[12],> 64 µg/mL
same,MIC,[13],4 µg/mL
same,MIC,Escherichia coli [14],4 µg/mL
same,Ratio,[9],2.5
same,MIC,[4],4 µg/mL
same,MIC,[5],1 µg/mL
same,MIC,[15],1 µg/mL
same,MIC,[6],1 µg/mL
same,MIC,Escherichia coli [16],2 µg/mL
same,MIC,[7],> 64 µg/mL
C[C@H]1[C@H](NC(=O)/C(=N\OC(C)(C)C(=O)O)c2csc(N)n2)C(=O)N1S(=O)(=O)O [AZTREONAM],MIC,[2],> 64 µg/mL
same,MIC,[4],> 64 µg/mL
same,MIC,[5],> 64 µg/mL
same,MIC,[6],> 64 µg/mL
same,MIC,[7],> 64 µg/mL
CO[C@@]1(NC(=O)Cc2cccs2)C(=O)N2C(C(=O)O)=C(COC(N)=O)CS[C@@H]21 [CEFOXITIN],MIC,Escherichia coli [1],4 µg/mL
same,MIC,[2],> 64 µg/mL
same,MIC,Escherichia coli [3],4 µg/mL
same,kcat,[8],< 0.01 s⁻¹
same,MIC,[4],> 64 µg/mL
same,MIC,[5],> 64 µg/mL
same,Activity,[17],inactive
same,MIC,[6],> 64 µg/mL
same,MIC,[7],> 64 µg/mL
CO/N=C(\C(=O)N[C@@H]1C(=O)N2C(C(=O)[O-])=C(C[N+]3(C)CCCC3)CS[C@H]12)c1csc(N)n1,MIC,Escherichia coli [1],0.12 µg/mL
same,MIC,[2],> 64 µg/mL
same,MIC,[4],64 µg/mL
same,MIC,[5],> 64 µg/mL
same,MIC,[6],> 64 µg/mL
same,MIC,[7],> 64 µg/mL
C[C@@H](O)[C@H]1C(=O)N2C(C(=O)O)=C(SCCNC=N)C[C@H]12 [IMIPENEM ANHYDROUS],MIC,[2],1 µg/mL
same,Km,[8],> 2000 µM
same,kcat,[8],> 0.1 s⁻¹
same,MIC,[4],4 µg/mL
same,MIC,[5],1 µg/mL
same,Activity,[17],inactive
same,MIC,[6],1 µg/mL
same,MIC,[7],4 µg/mL
CCN1CCN(C(=O)N[C@@H](C(=O)N[C@@H]2C(=O)N3[C@@H]2SC(C)(C)[C@@H]3C(=O)O)c2ccccc2)C(=O)C1=O [PIPERACILLIN],MIC,[18],0.5 µg/mL
same,Ki,[19],1000 nM
same,MIC,[20],0.5 µg/mL
same,MIC,Escherichia coli [1],4 µg/mL
same,MIC,[2],2 µg/mL
same,MIC,Escherichia coli [3],1 µg/mL
same,kcat,[8],0.5 s⁻¹
same,MIC,Escherichia coli [21],4 µg/mL
same,MIC,Escherichia coli [22],1 µg/mL
same,MIC,[23],0.5 µg/mL
same,MIC,[24],4 µg/mL
same,Ratio,[9],100
same,MIC,[4],1 µg/mL
same,MIC,[5],1 µg/mL
same,MIC,[25],1 µg/mL
same,MIC,[6],1 µg/mL
same,MIC,[7],4 µg/mL
CO/N=C(\C(=O)N[C@@H]1C(=O)N2C(C(=O)O)=C(COC(C)=O)CS[C@H]12)c1csc(N)n1 [CEFOTAXIME],MIC,Escherichia coli [1],0.25 µg/mL
same,MIC,[2],> 64 µg/mL
same,MIC,Escherichia coli [3],0.12 µg/mL
same,kcat,[8],< 0.01 s⁻¹
same,MIC,[4],> 64 µg/mL
same,MIC,[5],> 64 µg/mL
same,MIC,[6],> 64 µg/mL
same,MIC,[7],> 64 µg/mL
Cc1onc(-c2ccccc2)c1C(=O)N[C@@H]1C(=O)N2[C@@H]1SC(C)(C)[C@@H]2C(=O)O,kcat,[8],< 0.01 s⁻¹

# Source: ChEMBL document CHEMBL1255355, “Characterization of a naturally occurring class D beta-lactamase from Achromobacter xylosoxidans” (Antimicrob Agents Chemother, 2008)
